LMPTP block – LMPTP phosphatase inhibitors, primary screen, biochemical, fluorescence intensity, uHTS | recombinant LMPTP-A, OMFP fluorogenic substrate | actives 0.22% (n = 360,000) | Low molecular weight phosphotyrosine protein phosphatase (Homo sapiens), P24666 | inhibition, % at 20 µM;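 active = compounds that cut the enzyme signal by at least half of the control window in the single-dose screen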;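 also: plate controls were DMSO wells with enzyme plus substrate for no effect and substrate without enzyme for full effect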
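Assay system: LMPTP-A, protein tyrosine phosphatase of low molecular weight / Medium: pH 6.0 Bis-Tris buffer with DTT and Triton X-100 / Schedule: 50 min enzyme reaction at room temperature, protected from light / Measured by: endpoint fluorescence intensity from OMFP dephosphorylation / Read-out basis: % inhibition relative to no-enzyme and uninhibited control wells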
DNMT1 inh – human DNMT1 methyltransferase inhibitors, primary screen, biochemical, molecular beacon, fluorescence, HinP1I cleavage, uHTS. DNA (cytosine-5)-methyltransferase 1 (Homo sapiens), P26358. inhibition (reported as % activation of signal), % at 10 µM. actives 0.83% (n = 360,000); in the data active = inhibition above about 50%
Target sequence (P26358 504-1616 limits assumed): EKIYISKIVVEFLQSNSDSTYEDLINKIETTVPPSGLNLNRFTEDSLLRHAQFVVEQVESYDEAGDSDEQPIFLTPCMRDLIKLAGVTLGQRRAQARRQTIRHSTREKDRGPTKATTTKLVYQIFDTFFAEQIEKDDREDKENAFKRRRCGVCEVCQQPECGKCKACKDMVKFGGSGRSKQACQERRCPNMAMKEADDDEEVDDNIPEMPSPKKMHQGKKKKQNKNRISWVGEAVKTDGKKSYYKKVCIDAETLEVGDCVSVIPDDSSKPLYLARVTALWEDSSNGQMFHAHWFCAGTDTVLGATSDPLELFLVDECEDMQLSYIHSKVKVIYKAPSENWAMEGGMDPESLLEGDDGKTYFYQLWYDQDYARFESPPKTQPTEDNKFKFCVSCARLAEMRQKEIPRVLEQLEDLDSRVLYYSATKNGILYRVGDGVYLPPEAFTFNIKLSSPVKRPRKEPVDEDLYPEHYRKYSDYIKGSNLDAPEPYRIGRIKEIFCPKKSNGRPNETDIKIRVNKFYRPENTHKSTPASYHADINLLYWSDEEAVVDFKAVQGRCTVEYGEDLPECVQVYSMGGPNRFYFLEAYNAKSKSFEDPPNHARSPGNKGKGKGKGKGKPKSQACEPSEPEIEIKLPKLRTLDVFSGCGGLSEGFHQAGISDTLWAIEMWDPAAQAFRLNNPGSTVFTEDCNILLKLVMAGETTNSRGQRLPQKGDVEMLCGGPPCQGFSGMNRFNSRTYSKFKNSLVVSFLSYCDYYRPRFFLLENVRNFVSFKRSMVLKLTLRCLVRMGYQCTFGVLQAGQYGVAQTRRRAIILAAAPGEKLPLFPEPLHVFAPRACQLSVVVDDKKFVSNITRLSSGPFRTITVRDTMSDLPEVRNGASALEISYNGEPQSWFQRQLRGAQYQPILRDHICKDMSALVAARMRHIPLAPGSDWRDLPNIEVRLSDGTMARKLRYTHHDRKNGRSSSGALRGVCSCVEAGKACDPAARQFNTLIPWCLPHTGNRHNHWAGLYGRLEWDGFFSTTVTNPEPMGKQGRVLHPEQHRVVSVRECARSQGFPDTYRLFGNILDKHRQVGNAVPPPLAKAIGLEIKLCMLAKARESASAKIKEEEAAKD
STEP inh – STEP phosphatase inhibitors, primary screen, biochemical, fluorescence intensity, uHTS; recombinant STEP, OMFP fluorogenic substrate; inhibition, % at 20 µM; actives 0.25% (n = 360,000);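 active = inhibition at 20 µM, scaled per plate between control wells, above about 37%, limit read from the data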;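 also: 0% = DMSO with enzyme and substrate and 100% = substrate only without enzyme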
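Material: STEP (striatal-enriched tyrosine phosphatase) enzyme, cell-free | Medium: 50 mM Bis-Tris pH 6.0 with 2.5 mM DTT and 0.005% Tween 20 | Read-out: Percent inhibition scaled to no-enzyme and uninhibited-enzyme controls, plate-pattern corrected | Signal: Fluorescence read at 480 nm ex / 540 nm em | Times: 20 min reaction, room temperature, in the dark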
SUMO1-SIM PPI – modulators of SUMO1 protein-protein interactions, primary screen, biochemical, uHTS | inhibition, % at 20 µM | actives 0.33% (n = 360,000) | SUMO1 binding to a labelled peptide, TR-FRET, 1 h | AID 602429, 2012; in the data active = inhibition above about 37%
CFTR F508del cor – F508del CFTR correction, initial screen, CFBE line, single point. CFBE cells, YFP halide quenching; stimulated with forskolin plus potentiator P3; % fluorescence drop versus neutral controls. activity (quench increase), % at 7.58 µM. actives 0.36% (n = 350,000). AID 720511, 2013;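 active = mean added fluorescence quench of at least 8% versus neutral control, with both replicates also reaching 8%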;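 also: cells transiently co-express mutant CFTR-F508del with the halide-sensitive YFP; corrector assay measuring rescue of mutant channel to the surface after 24 h compound exposure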
Scp-1 inhibitor – Scp-1 phosphatase inhibitors, primary screen, biochemical, colorimetric, uHTS; Carboxy-terminal domain RNA polymerase II polypeptide A small phosphatase 1 (Homo …; Recombinant Scp1, phosphopeptide, malachite green phosphate absorbance; inhibition, % at 20 µM; actives 0.88% (n = 340,000); AID 493091, 2011;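 active = inhibition above about 50% at 20 µM, limit read from the data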;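 also: plate controls were DMSO wells with enzyme for no effect and wells lacking enzyme for full effect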
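System: SCP-1 catalytic domain; Reagent: Phospho 17-mer peptide substrate; Doses: one concentration, 20 µM, with 1.0% DMSO; Incubation: 45 min room-temperature reaction, 5 min colour, 30 min stabiliser; Signal: Phosphate-binding colour reagent, absorbance read at 630 nm.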
Beacon interf DR – spectral interference with molecular beacon fluorescence, dose response, artefact control for DNMT1 inhibitor project, biochemical, fluorescent molecular beacon. shares compounds with DNMT1 inh. spectral interference counter-screen. IC50, µM. 200 tested, under 10 active. AID 602382, 2012; call rule not given here
DNMT1 confirm – DNMT1 methyltransferase inhibitor retest, confirmation, biochemical, molecular beacon, fluorescence, single concentration. inhibition, % at 10 µM. DNMT1 molecular beacon HinP1I cleavage. actives 8% (n = 2,300). shares compounds with DNMT1 inh;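 active = average inhibition of at least 30% in the single-concentration confirmation test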
DNMT1 interf – shows spectral interference in the DNMT1 beacon assay; shares compounds with DNMT1 inh; DNMT1 molecular beacon spectral interference counterscreen, fluorescence 485/520; activation (fluorescence interference), % at 10 µM; actives 1% (n = 2,300); AID 602387;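 active = activation of at least 30% at 10 µM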;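 also: DNMT1 catalytic domain with a HinP1I cleavage step and a FAM/dabcyl DNA beacon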
Starred values were filed as active, the others as inactive; / = no result given. In the library only some 1.6% were active in any assay of this set; here they are far more common.

SMILES | LMPTP block | DNMT1 inh | STEP inh | SUMO1-SIM PPI | CFTR F508del cor | Scp-1 inhibitor | DNMT1 confirm | DNMT1 interf | others
CNC(=O)COC(=O)c1cc(-c2ccco2)nc2ccccc12 | 12 | 56* | 4 | -9 | 1 | 76* | 19 | 2
CC[C@]12c3[nH]c4cc(CCC(=O)N(C)C)ccc4c3CCN1C(=O)[C@@H](CC(=O)NCc1cccc(C(F)(F)F)c1)C[C@@H]2C(=O)N1CCN(C(=O)c2ccco2)CC1 | -2 | 53* | 3 | 4 | 0 | 4 | 3 | 3
COc1ccc(NC(=O)Nc2ccc3c(c2)C(=O)N([C@H](C)CO)C[C@@H](C)[C@@H](CN(C)Cc2ccc(C(=O)O)cc2)OCCCC[C@H](C)O3)cc1 | / | / | / | / | -2 | / | / | /
O=C(Nc1ccc2oc(-c3cccc4ccccc34)nc2c1)c1ncn[nH]1 | 0 | 67* | 5 | 8 | / | -2 | 3 | -2
Cc1ccccc1OCc1nnc(SCC(=O)Nc2ccc3nc(SCC(=O)Nc4ccccc4)sc3c2)n1C | 1 | 56* | 0 | 2 | / | -1 | 2 | -1
Cc1nn(-c2ccccc2)c(C)c1/C=N/n1c(-c2ccc(Cl)cc2)n[nH]c1=S | 2 | 57* | 4 | -2 | / | -3 | 1 | 2
COc1cc(/C=C2\CCCc3c2nc2ccccc2c3C(=O)O)cc(Br)c1O | -7 | 0 | 3 | 0 | -1 | -8 | / | /
O=C(CSc1nnc(SCc2cccc3ccccc23)s1)N/N=C/c1c[nH]c2ccccc12 | 4 | -21 | -2 | 2 | / | -5 | / | /
C/C(=N\NC(=O)c1ccc2c(c1)OCO2)c1ccc(O)cc1 | -1 | 81* | -2 | -6 | 0 | -12 | 26 | 4
COc1ccccc1NC(=S)N(CCCN1CCOCC1)Cc1cn(C)c2ccccc12 | -4 | -13 | 8 | -3 | 0 | -4 | / | /
C[C@H](CO)N1C[C@H](C)[C@H](CN(C)S(=O)(=O)c2ccccc2)Oc2ncc(Br)cc2C1=O | / | / | / | / | -1 | / | / | /
COc1ccc(NC(=O)/C=C/c2ccc(Br)o2)cn1 | 14 | 51* | 1 | -7 | -2 | 11 | -1 | 1
C[C@H](CO)N1C[C@H](C)[C@@H](CN(C)CC2CCOCC2)Oc2ncc(C#C[C@@H](C)O)cc2C1=O | / | / | / | / | 0 | / | / | /
CN(C)c1ccc2cc(S(=O)(=O)O)cc(O)c2c1 | 13 | 63* | 11 | 28 | 1 | 67* | 5 | -1
Cc1cc2c(N)cccc2nn1 | 93* | 127* | 75* | 73* | / | 60* | 1 | 0
O=C(Nc1ccc(NC(=O)c2cccc([N+](=O)[O-])c2)cc1)c1cccc([N+](=O)[O-])c1 | 0 | 4 | -4 | -21 | 0 | 6 | / | /
Cc1ccc(NCc2ccccc2O)cc1 | -1 | -2 | -4 | 2 | / | -11 | / | /
C[C@@H]1CCCCO[C@@H](CN(C)C(=O)Nc2cccc3ccccc23)[C@H](C)CN([C@@H](C)CO)C(=O)c2cc(NS(=O)(=O)c3ccc(F)cc3)ccc2O1 | / | / | / | / | 0 | / | / | /
Cc1cc(=O)oc2cc(NC(=O)COc3ccccc3[N+](=O)[O-])ccc12 | 5 | 72* | 10 | 31 | -5 | 40 | 4 | -2
CC(=O)Nc1ccc(S(=O)(=O)Nc2nc3ccccc3nc2Nc2ccc(C(=O)O)c(O)c2)cc1 | 8 | 77* | 12 | 57* | -1 | 87* | 4 | 13
C[C@@H]1CN([C@H](C)CO)C(=O)Cc2cc(NC(=O)Nc3cccc4ccccc34)ccc2O[C@H]1CN(C)Cc1ccc2c(c1)OCO2 | / | / | / | / | 1 | / | / | /
O=C1C=C(O)CC(c2ccco2)C1 (stereo not drawn) | -1 | 80* | 1 | 18 | / | 44 | 4 | 3
C=CCn1c(SCc2nc3sc4c(c3c(=O)[nH]2)CCCC4)nc2ccccc2c1=O | 0 | 55* | -2 | 0 | / | -10 | 0 | -9
CO[C@H]1CN(C)C(=O)c2cc(NC(=O)C3CC3)ccc2OC[C@H](C)N(Cc2ccc(F)cc2)C[C@@H]1C | / | / | / | / | -1 | / | / | /
CCn1cnc2c1c(=O)n(Cc1cccc(Br)c1)c(=O)n2Cc1ccccc1 | 2 | 68* | 0 | 6 | 1 | -10 | 9 | 10
SMILES | LMPTP block | DNMT1 inh | STEP inh | SUMO1-SIM PPI | CFTR F508del cor | Scp-1 inhibitor | DNMT1 confirm | DNMT1 interf | others
O=C(C[C@@H]1CC[C@H]2[C@@H](COC[C@@H](O)CN2C(=O)c2ccc(F)cc2)O1)NCc1cccc(F)c1 | / | / | / | / | 1 | / | / | /
Cc1ccc(S(=O)(=O)N2[C@@H](c3ccc(C(C)(C)C)cc3)C(C(=O)O)=CC[C@H]2c2ccc(C(C)C)cc2)cc1 | 4 | 58* | 2 | 31 | -6 | 8 | 52* | -12 | Beacon interf DR=>99
O=C(C[C@H]1CC[C@H](NS(=O)(=O)c2ccccc2)[C@H](CO)O1)NCc1ccc(Cl)c(Cl)c1 | / | / | / | / | -1 | / | / | /
O=C(C[C@H]1C[C@H]2c3cc(NC(=O)C4CCC4)ccc3O[C@H]2[C@H](CO)O1)NCc1cccnc1 | / | / | / | / | -1 | / | / | /
CC1=NOC(=O)/C1=C\c1ccc(-c2cc(Cl)ccc2Cl)o1 | 0 | 81* | 1 | 48* | / | 11 | 4 | -8
COc1ccc2cc(C(=O)NCc3ccco3)c(=O)oc2c1 | -2 | 4 | -2 | -16 | / | -8 | / | /
O=C(N/N=C/c1cc(Br)c(Br)o1)c1ccc2c(c1)OCCO2 | 35 | 72* | 10 | 3 | 1 | 84* | 14 | 0
CC(=O)c1cccc(NC(=O)CN2C(=O)C3C4C=CC(C4)C3C2=O)c1 (stereo not drawn) | 0 | 50* | -3 | -2 | / | 0 | 1 | 1
